Tests used:
[1] = Inhibition of concanavalin A-induced mouse T cells proliferation assessed as [3H]TdR incorporation at 1 uM […]; assay type: functional, T-cell
Outline: (§1)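 Mouse spleen cells (4 × 10^6/well) were cultured with test compound plus a selective stimulus: concanavalin A at 5 µg/mL for T cells, or E. coli LPS for B cells. Incubation was 48 h at 37 °C in 5% CO2, with a 0.25 µCi/well 3H-thymidine pulse over the final 6 h. Incorporated radioactivity was read by liquid scintillation, as the mean of triplicates, with Student t-test versus control.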

[2] = Inhibition of LPS-induced mouse B cells proliferation assessed as [3H]TdR incorporation at 10 uM […]; assay type: functional; outline: as §1
[3] = Inhibition of LPS-induced mouse B cells proliferation assessed as [3H]TdR incorporation at 1 uM […]; assay type: functional; outline: as §1
[4] = Inhibition of concanavalin A-induced mouse T cells proliferation assessed as [3H]TdR incorporation at 10 uM […]; assay type: functional, T-cell; outline: as §1
[5] = Inhibition of concanavalin A-induced mouse T cells proliferation assessed as [3H]TdR incorporation at 0.1 uM […]; assay type: functional, T-cell; outline: as §1
[6] = Inhibition of LPS-induced mouse B cells proliferation assessed as [3H]TdR incorporation at 0.1 uM […]; assay type: functional; outline: as §1

| SMILES | Activity [1] | Activity [2] | Activity [3] | Activity [4] | Activity [5] | Activity [6] |
| --- | --- | --- | --- | --- | --- | --- |
| COc1c(O[C@@H]2O[C@H](CO)[C@@H](O)[C@H](O)[C@H]2O)cc(C(=O)CCc2ccc(O)cc2)cc1O[C@@H]1O[C@H](CO)[C@@H](O)[C@H](O)[C@H]1O | 74100 cpm | 24600 cpm | 22800 cpm | 74100 cpm | 84800 cpm | 30900 cpm |
| COc1cc(O)c(C(=O)CCc2ccc(O)c(O)c2)c(O[C@@H]2O[C@H](CO)[C@@H](O)[C@H](O)[C@H]2O)c1 | 71400 cpm | 24000 cpm | 22100 cpm | 33000 cpm | 66700 cpm | 22200 cpm |
| COc1cc(O)c(C(=O)CCc2ccc(O)cc2)c(O[C@@H]2O[C@H](CO)[C@@H](O)C(=O)[C@H]2O)c1 | 26700 cpm | 16400 cpm | 35000 cpm | 32000 cpm | 38300 cpm | 34200 cpm |
| COc1cc(O)c(C(=O)CCc2ccc(O)cc2)c(O[C@@H]2O[C@H](CO)[C@@H](O)[C@H](O)[C@H]2OC(C)=O)c1 | 81600 cpm | 29800 cpm | 45000 cpm | 70100 cpm | 83300 cpm | 46600 cpm |
| COc1cc(O)c(C(=O)CCc2ccc(O)cc2)c(O)c1 [ASEBOGENIN] | 80300 cpm | 34100 cpm | 28300 cpm | 58400 cpm | 79300 cpm | 32500 cpm |
| COc1cc(O)c(C(=O)CCc2ccc(O)cc2)c(O[C@@H]2O[C@H](CO)[C@@H](O)[C@H](O)[C@H]2O)c1 [ASEBOTIN] | 87200 cpm | 35200 cpm | 40700 cpm | 79600 cpm | 89800 cpm | 47400 cpm |
| O=C(CCc1ccc(O)cc1)c1c(O)cc(O)cc1O [PHLORETIN] | 75700 cpm | 30700 cpm | 29300 cpm | 69400 cpm | 63900 cpm | 32700 cpm |
| O=C(CCc1ccc(O)cc1)c1c(O)cc(O)cc1O[C@@H]1O[C@H](CO)[C@@H](O)[C@H](O)[C@H]1O [PHLORIZIN] | 35500 cpm | 30500 cpm | 32400 cpm | 33000 cpm | 36100 cpm | 33000 cpm |
| COc1cc(O)c(C(=O)CCc2ccc(O)cc2)c(O)c1Cc1c(OC)cc(O)c(C(=O)CCc2ccc(O)cc2)c1O [PIEROTIN A] | 75000 cpm | 36500 cpm | 32700 cpm | 22600 cpm | 75400 cpm | 38100 cpm |
| COc1cc(O)c(C(=O)CCc2ccc(O)cc2)c2oc3cc(O)c(O)cc3c12 [PIEROTIN B] | 59000 cpm | 3940 cpm | 28600 cpm | 10800 cpm | 76200 cpm | 22800 cpm |
